Active and inactive are the calls of the source. The rule behind the calls is not given here.
Experiments:
[1] = AUClast in Sprague-Dawley rat at 100 mg/kg, po administered as single dose measured up to 6 hrs post dose by LC/MS/MS analysis; format: ADME, organism-based; set-up: dose 100 mg/kg, time < 6 hr, route oral; conditions: in vivo
Outline: (§1)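 Single oral dose to Sprague Dawley rats; plasma collected at 0.25, 0.5, 1, 2, 4 and 6 hr; analytes in plasma quantified by LC/MS/MS.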

[2] = Plasma concentration in Sprague-Dawley rat at 300 mg/kg, qd administered through oral gavage for 7 days measured 2 hrs post last dose by LC/MS/MS analysis; format: ADME, organism-based
[3] = Drug uptake in Sprague-Dawley rat liver at 300 mg/kg, qd administered through oral gavage for 7 days measured 2 hrs post last dose by LC/MS/MS analysis; format: ADME, organism-based; conditions: read-out: Drug uptake
[4] = Drug uptake in Sprague-Dawley rat intestine at 300 mg/kg, qd administered through oral gavage for 7 days measured 2 hrs post last dose by LC/MS/MS analysis; format: ADME, organism-based; conditions: read-out: Drug uptake
Plasma [5] = experiment: Drug metabolism in Sprague-Dawley rat plasma assessed as nicotinuric acid formation at 300 mg/kg, qd administered through oral gavage for 7 days measured 2 hrs post last dose by LC/MS/MS analysis; format: ADME, organism-based; conditions: in vivo
Liver [6] = experiment: Drug metabolism in Sprague-Dawley rat liver assessed as niacin linker metabolite N-(2-aminoethyl)nicotinamide formation at 300 mg/kg, qd administered through oral gavage for 7 days measured 2 hrs post last dose by LC/MS/MS analysis; format: ADME, organism-based; conditions: in vivo
HepG2 = experiment: Inhibition of ApoB secretion in human HepG2 cells after 16 hrs by ELISA; format: functional, cell-based
Mus musculus [7] = experiment: Inhibition of triglyceride levels in po dosed ApoE*3-Leiden mouse plasma administered for 16 weeks; format: functional, organism-based
Outline: (§2)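 Transgenic ApoE*3-Leiden mice on high-cholesterol Western-type diet dosed over 16 weeks; plasma PCSK9, total cholesterol, triglycerides and lipoprotein profile (VLDL, LDL) assessed at study end.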

Mus musculus [8] = experiment: Inhibition of VLDL cholesterol levels in po dosed ApoE*3-Leiden mouse plasma administered for 16 weeks; format: functional, organism-based; outline: as §2
[9] = Cmax in Sprague-Dawley rat at 100 mg/kg, po administered as single dose measured up to 6 hrs post dose by LC/MS/MS analysis; format: ADME, organism-based; set-up: dose 100 mg/kg, route oral; conditions: in vivo; outline: as §1
[10] = Drug metabolism in Sprague-Dawley rat epididymal fat assessed as salicyluric acid formation at 300 mg/kg, po administered for 14 days followed by 7 day washout cycle measured on day 21; format: ADME, organism-based, Epididymal fat pad; conditions: in vivo
Rattus norvegicus = experiment: AUClast in Sprague-Dawley rat assessed as salicylate-linker metabolite N-(2-aminoethyl)-2-hydroxy-benzamide at 300 mg/kg, po measured up to 24 hrs post dose; format: ADME, organism-based; set-up: time < 24 hr, dose 300 mg/kg, route oral; conditions: in vivo
Outline: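 Single oral dose of 300 mg/kg to Sprague Dawley rats. Plasma collected at 0, 0.5, 1, 2, 4, 8 and 24 hr. Analytes were the parent, the salicylate-linker and linker-DHA metabolites, salicylic acid and salicyluric acid; Cmax and AUClast derived.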

[11] = Drug uptake in Sprague-Dawley rat muscle at 300 mg/kg, po administered for 7 days measured 4 hrs post dose on day 7; format: ADME, organism-based, Muscle tissue; conditions: read-out: Drug uptake
Outline: (§3)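 Male Sprague Dawley rats, groups of 4, dosed orally at 300 mg/kg once daily for 14 days. Animals killed on days 1, 3, 7 and 14, with plasma, brain, epididymal fat, liver and muscle taken 4 hr after dosing. Parent, salicylic acid and salicyluric acid were measured.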

Plasma [12] = experiment: Drug metabolism in Sprague-Dawley rat plasma assessed as salicylic acid formation at 300 mg/kg, po administered for 7 days measured 4 hrs post dose on day 7; format: ADME, organism-based; conditions: in vivo; outline: as §3
Muscle tissue [13] = experiment: Drug metabolism in Sprague-Dawley rat muscle assessed as salicyluric acid formation at 300 mg/kg, po administered for 7 days measured 4 hrs post dose on day 7; format: ADME, organism-based; conditions: in vivo; outline: as §3
Liver [14] = experiment: Drug metabolism in Sprague-Dawley rat liver assessed as salicyluric acid formation at 300 mg/kg, po administered for 7 days measured 4 hrs post dose on day 7; format: ADME, organism-based; conditions: in vivo; outline: as §3
Muscle tissue [15] = experiment: Drug uptake in Sprague-Dawley rat muscle at 300 mg/kg, po administered for 14 days followed by 7 day washout cycle measured on day 21; format: ADME, organism-based; conditions: in vivo
Brain [16] = experiment: Drug uptake in Sprague-Dawley rat brain at 300 mg/kg, po administered for 14 days followed by 7 day washout cycle measured on day 21; format: ADME, organism-based; conditions: in vivo
Plasma [17] = experiment: Drug uptake in Sprague-Dawley rat plasma at 300 mg/kg, po administered for 14 days followed by 7 day washout cycle measured on day 21; format: ADME, organism-based; conditions: in vivo
Liver [18] = experiment: Drug metabolism in Sprague-Dawley rat liver assessed as salicylic acid formation at 300 mg/kg, po administered for 14 days followed by 7 day washout cycle measured on day 21; format: ADME, organism-based; conditions: in vivo
Brain [19] = experiment: Drug metabolism in Sprague-Dawley rat brain assessed as salicylic acid formation at 300 mg/kg, po administered for 14 days followed by 7 day washout cycle measured on day 21; format: ADME, organism-based; conditions: in vivo
Plasma [20] = experiment: Drug metabolism in Sprague-Dawley rat plasma assessed as (4Z,7Z,10Z,13Z,16Z,19Z)-N-(2-aminoethyl)docosa-4,7,10,13,16,19-hexaenamide formation at 300 mg/kg, po measured up to 24 hrs post dose; conditions: in vivo

CC/C=C\C/C=C\C/C=C\C/C=C\C/C=C\CCCC(=O)NCCNC(=O)c1cccnc1
AUC(0-t) at 6 h [1]: 172 ng·h/mL | concentration at 2 h [2]: 13 ng/mL | concentration at 2 h [3]: 7.5 ng/g | concentration at 2 h [4]: 6750 ng/g | Drug metabolism (Plasma [5]): 3220 ng/mL | Drug metabolism (Liver [6]): 10910 ng/g | inhibition (HepG2): Dose-dependent effect | IC50 (HepG2; HepG2, 16 h): 27 µM | inhibition (Mus musculus [7]): Active | inhibition (Mus musculus [8]): Active | Cmax [9]: 212 ng/mL

CC/C=C\C/C=C\C/C=C\C/C=C\C/C=C\C/C=C\CCC(=O)NCCNC(=O)c1ccccc1O [EDASALONEXENT]
Drug metabolism [10]: metabolite_notdetected | AUClast (Rattus norvegicus): 2611 ng·h/mL | concentration at 4 h [11]: 425 ng/g | Drug metabolism (Plasma [12]): 154.2 ng/mL | Drug metabolism (Muscle tissue [13]): 165.21 ng/g | Drug metabolism (Liver [14]): 506.48 ng/g | Drug uptake (Muscle tissue [15]): Not Active | Drug uptake (Brain [16]): Not Active | Drug uptake (Plasma [17]): Not Active | Drug metabolism (Liver [18]): metabolite_notdetected | Drug metabolism (Brain [19]): metabolite_notdetected | Drug metabolism (Plasma [20]): metabolite_notdetected

— ChEMBL document CHEMBL3785029, “Synthesis and Characterization of Fatty Acid Conjugates of Niacin and Salicylic Acid” (J Med Chem, 2016)
